Laboratory results from ChEMBL document CHEMBL3046913, “Feeding deterrence and contact toxicity of Stemona alkaloids-a source of potent natural insecticides” (2002).
In brackets after ≈: the same amount, converted by molar mass. Activity calls are given as the source filed them. No cut-off for these calls is given here.

Tests used:
[1] = tested on: Spodoptera littoralis; experiment: Antifeedant activity against fifth instar larvae of Spodoptera littoralis assessed as inhibition of feeding without tasting treated leaf disk at 0.1 ug/cm2 after 24 hr by leaf disk choice assay; assay type: functional, organism-based
How it was run: (§1)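 Leaf disk choice test with fifth instar larvae (about 70 mg each). Lettuce disks of 1.33 cm2 were treated on the upper surface with pure compound at 1-0.001 µg/cm2 in MeOH; controls got solvent only. Two treated and two control disks were placed on moist filter paper with two larvae. Scoring was done when about 50% of control area (0.665 cm2) was eaten, 24 h maximum. Three trials in duplicate, six replicates.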

[2] = tested on: Spodoptera littoralis; experiment: Insecticidal activity against neonate larvae of Spodoptera littoralis after 5 days; assay type: functional; details: 120 h
How it was run: (§2)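 Chronic diet assay: neonate larvae (n = 20) from a lab colony were kept on artificial diet spiked via MeOH with eight concentrations of pure alkaloid (0.1-500 ppm). After 5 days in a moist chamber, dark, at 26 °C, survival and weight of survivors were compared with solvent-treated controls. LC50 and EC50 (50% growth inhibition) were derived by probit-log analysis. Run in triplicate.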

[3] = tested on: Spodoptera littoralis; experiment: Toxicity in neonate larvae of Spodoptera littoralis at 133 ug/dm2 after 48 hr; assay type: functional, organism-based
How it was run: (§3)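 Contact toxicity: glass vials were coated with seven concentrations of test compound and the solvent evaporated. Twenty neonate larvae were held in the vials for 3 h, then given artificial diet. Survival was read at 48 h and LC50 derived by probit-log analysis. Run in triplicate or duplicate.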

[4] = tested on: Spodoptera littoralis; experiment: Antifeedant activity against fifth instar larvae of Spodoptera littoralis at 0.001 ug/cm2 after 24 hr by leaf disk choice assay; assay type: functional, organism-based; how it was run: as §1
[5] = tested on: Spodoptera littoralis; experiment: Toxicity in sixth instar larvae of Spodoptera littoralis assessed as survival at 100 ug/larvae treated directly into hemolymph after 48 hr
[6] = tested on: Spodoptera littoralis; experiment: Antifeedant activity against fifth instar larvae of Spodoptera littoralis assessed as 5 to 20% of total area of treated leaf disks in each petri dish consumed at 0.01 ug/cm2 after 24 hr by leaf disk choice assay; assay type: functional, organism-based; how it was run: as §1
[7] = tested on: Spodoptera littoralis; experiment: Antifeedant activity against fifth instar larvae of Spodoptera littoralis assessed as inhibition of feeding without tasting treated leaf disk at 1 ug/cm2 after 24 hr by leaf disk choice assay; assay type: functional, organism-based; how it was run: as §1
[8] = tested on: Spodoptera littoralis; experiment: Toxicity in neonate larvae of Spodoptera littoralis after 48 hr; assay type: functional; how it was run: as §3
[9] = tested on: Spodoptera littoralis; experiment: Growth inhibition of neonate larvae of Spodoptera littoralis after 5 days; assay type: functional; details: 120 h; how it was run: as §2
[10] = tested on: Spodoptera littoralis; experiment: Antifeedant activity against fifth instar larvae of Spodoptera littoralis assessed as < 5% of total area of treated leaf disks in each petri dish consumed at 0.001 ug/cm2 after 24 hr by leaf disk choice assay; assay type: functional, organism-based; how it was run: as §1
[11] = tested on: Spodoptera littoralis; experiment: Antifeedant activity against fifth instar larvae of Spodoptera littoralis assessed as inhibition of feeding without tasting treated leaf disk at 0.01 ug/cm2 after 24 hr by leaf disk choice assay; assay type: functional, organism-based; how it was run: as §1

With `CC[C@@H]1[C@H]2CCCCN3[C@H]2[C@H](C[C@H]3[C@@H]2C[C@H](C)C(=O)O2)[C@@H]2[C@H]1OC(=O)[C@H]2C` [TUBEROSTEMONINE] as the compound, how does the AFI [1] read?
The AFI was “Active”.

And the LC50 [2]?
The LC50 was greater than 500 mg/L.

And the AFI [3]?
The AFI was “inactive”.

And the AFI [4]?
The AFI was “inactive”.

And the Survival [5]?
Its Survival is 100%.

And the AFI [6]?
Its AFI is “Active”.

And the AFI [7]?
Its AFI is “Active”.

`CCCC[C@@]12C3CCN1[C@H]1C[C@H]2O[C@@]32O/C(=C3\OC(=O)C(C)=C3OC)[C@@H](C)[C@H]12` [STEMOFOLINE] was tested. Which LC50 [8] did it give?
The LC50 was 0.59 microg/dm2.

And the EC50 (50% growth inhibition) [9]?
The EC50 (50% growth inhibition) was 1.46 mg/L (≈ 3.77 µM).

What about the LC50 [2] of the same compound?
The LC50 was 2.04 mg/L (≈ 5.26 µM).

With `CC[C@H](O)C[C@@]12[C@@H]3C[C@H]4[C@H]5[C@H](C)/C(=C6/OC(=O)C(C)=C6OC)O[C@]5(O3)[C@H]1CCN42` [2'-HYDROXYSTEMOFOLINE] as the compound, how does the EC50 (50% growth inhibition) [9] read?
Its EC50 (50% growth inhibition) is 38.5 mg/L (≈ 95.3 µM).

And the LC50 [2]?
Its LC50 is 30.3 mg/L (≈ 75.2 µM).

`C/C=C(\C)C(=O)O[C@H]1C[C@@H](OC(C)=O)[C@@]2(C(=O)OC)CO[C@H]3[C@@H](O)[C@@](C)([C@]45O[C@@]4(C)[C@@H]4C[C@H]5O[C@@H]5OC=C[C@@]54O)[C@H]4[C@]1(CO[C@]4(O)C(=O)OC)[C@@H]32` [AZADIRACHTIN A] was tested. Which AFI [10] did it give?
The AFI was “Active”.

What about the AFI [1] of the same compound?
The AFI was “Active”.

What about the LC50 [2] of the same compound?
Its LC50 is 8.2 mg/L (≈ 11.4 µM).

And the AFI [11]?
The AFI was “Active”.

And the AFI [3]?
Its AFI is “inactive”.

What about the AFI [7] of the same compound?
Its AFI is “Active”.

Which LC50 [8] does the source give for `CC/C=C/[C@@]12[C@@H]3C[C@H]4[C@H]5[C@H](C)/C(=C6/OC(=O)C(C)=C6OC)O[C@]5(O3)[C@@H]1CCN42` [DIDEHYDROSTEMOFOLINE] here?
The LC50 was 1.01 microg/dm2.

And the EC50 (50% growth inhibition) [9]?
Its EC50 (50% growth inhibition) is 0.46 mg/L (≈ 1.19 µM).

What about the LC50 [2] of the same compound?
Its LC50 is 0.84 mg/L (≈ 2.18 µM).
